This is an account of results in article PMC9870662 (Medicinal Chemistry Research, 2023).

The subject of assay [1] is MCF-7 breast cancer cell line. As to the kind of experiment: MTT cytotoxicity assay. The format is cell-based. The note with it: for inhibition at 10 µM: Homo sapiens, MCF7, 72 h, read-out: % Inhibition (10 µM); for % Inhibition (10 µM): MCF-7, 72 h, MTT. The essentials:
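MCF-7 cells from IBRC seeded in RPMI1640 at 37 °C, 5% CO2, high humidity. After one day, medium replaced with medium containing test compound; celecoxib as reference, plain medium as control. Incubated 72 h, then MTT added for 4 h at 37 °C. Supernatant removed, cells exposed to DMSO 20 min at 37 °C, absorbance read at 570 nm.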
For orientation: Formazan colour is commonly taken as a measure of viable cells.

Another assay deals with male NMRI mice. As to the kind of experiment: Acetic acid-induced writhing test. The note with it: for Response (n) Mean ± SD: number of writhing responses during 30 min, eight mice; for ED50: Mus musculus, ip, read-out: Estimated ED50 (mg/kg) (95% Confidence Interval); for Estimated ED50 (mg/kg) (95% Confidence Interval): i.p., nonlinear regression of log dose-response curve. The format is in vivo.

The target in the next assay is T1, Human recombinant COX-2 (Homo sapiens, UniProt P35354).
T1 sequence (P35354 18-604): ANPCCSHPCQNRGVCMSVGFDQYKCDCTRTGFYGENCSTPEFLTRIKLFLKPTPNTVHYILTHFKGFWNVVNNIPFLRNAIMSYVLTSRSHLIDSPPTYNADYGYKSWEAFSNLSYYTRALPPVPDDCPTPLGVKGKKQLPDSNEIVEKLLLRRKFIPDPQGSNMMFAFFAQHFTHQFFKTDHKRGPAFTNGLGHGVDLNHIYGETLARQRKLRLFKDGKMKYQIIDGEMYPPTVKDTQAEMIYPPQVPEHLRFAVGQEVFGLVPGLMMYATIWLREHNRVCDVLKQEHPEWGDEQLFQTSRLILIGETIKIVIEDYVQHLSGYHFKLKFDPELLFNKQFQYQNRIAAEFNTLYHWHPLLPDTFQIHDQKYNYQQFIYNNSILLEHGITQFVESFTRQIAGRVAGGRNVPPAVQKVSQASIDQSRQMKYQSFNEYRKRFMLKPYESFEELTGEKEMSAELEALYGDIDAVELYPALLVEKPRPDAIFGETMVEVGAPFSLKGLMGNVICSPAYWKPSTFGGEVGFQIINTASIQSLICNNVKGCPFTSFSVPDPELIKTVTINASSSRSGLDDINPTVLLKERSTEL
As to the kind of experiment: biochemical.

Another assay concerns the target T2, Ovine COX-1 (Ovis aries, UniProt P05979).
T2 sequence (P05979 25-600): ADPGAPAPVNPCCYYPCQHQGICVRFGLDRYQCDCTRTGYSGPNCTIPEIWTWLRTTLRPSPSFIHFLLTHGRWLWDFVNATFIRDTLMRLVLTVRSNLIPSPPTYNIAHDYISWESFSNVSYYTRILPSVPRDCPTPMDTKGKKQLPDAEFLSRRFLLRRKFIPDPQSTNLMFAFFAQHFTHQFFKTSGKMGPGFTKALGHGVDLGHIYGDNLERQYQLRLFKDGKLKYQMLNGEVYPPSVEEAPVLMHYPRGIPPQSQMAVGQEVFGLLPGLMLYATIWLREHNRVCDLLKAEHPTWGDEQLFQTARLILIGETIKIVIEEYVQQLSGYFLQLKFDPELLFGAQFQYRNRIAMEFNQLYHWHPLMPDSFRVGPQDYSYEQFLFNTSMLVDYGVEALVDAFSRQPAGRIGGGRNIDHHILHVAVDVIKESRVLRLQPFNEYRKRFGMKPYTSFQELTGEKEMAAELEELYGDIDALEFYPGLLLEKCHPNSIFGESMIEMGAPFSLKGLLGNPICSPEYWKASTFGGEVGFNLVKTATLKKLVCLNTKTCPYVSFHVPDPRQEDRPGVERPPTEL
As to the kind of experiment: COX-1 enzyme inhibition assay. The assay is classed as biochemical.

Setting [2] is: read-out: IC50 in µM Human recombinant COX-2.
Setting [3] is: read-out: IC50 in µM Ovine COX-1, fluorescent enzyme kit.

Like-named read-outs stand apart in the source and are kept apart here.

One may read the inhibition as the relative decrease from the control value, in per cent. As for `Cc1ccc(-c2cc(C(F)(F)F)nn2-c2ccc(S(N)(=O)=O)cc2)cc1` [Celecoxib, reference compound], the inhibition at 10 µM in assay [1] came out at 75.8%. The “Response (n) Mean ± SD” value was 33.62 ± 1.79 in the assay on male NMRI mice (10 mg/kg i.p.), 26.37 ± 2.86 in the assay with male NMRI mice (20 mg/kg i.p.), 13.75 ± 2.72 with male NMRI mice (40 mg/kg i.p.) and 7.37 ± 2.39 in the assay on male NMRI mice (80 mg/kg i.p.). In the assay on male NMRI mice, the ED50 is 20.2 mg/kg.
As a reminder, the IC50 is the concentration that inhibits the measured activity by half. For `CS(=O)(=O)c1ccc(-c2cc(-c3ccccc3)n3c(n2)nc2ccccc23)cc1` [Compound 5a, 2-(4-(Methylsulfonyl)phenyl)-4-phenylbenzo[4,5]imidazo[1,2-a]pyrimidine], the inhibition at 10 µM in assay [1] was 53.3%. Also, the IC50 on Human recombinant COX-2 was determined as 0.05 µM; on Ovine COX-1, 6.1 µM. Also, on Human recombinant COX-2 (COX-1 vs COX-2), the “Selectivity Index (SI)” value amounted to 122. Also, the “Response (n) Mean ± SD” value with male NMRI mice (5 mg/kg i.p.) is 25 ± 1.58; in the assay on male NMRI mice (10 mg/kg i.p.), 20.75 ± 3.07; with male NMRI mice (20 mg/kg i.p.), 17.25 ± 2.95; in the assay on male NMRI mice (40 mg/kg i.p.) it was 12.63 ± 2.64; with male NMRI mice (80 mg/kg i.p.), 10.00 ± 1.50. Also, the ED50 in the assay with male NMRI mice is 8.65 mg/kg.
Turning to `Cc1ccccc1-c1cc(-c2ccc(S(C)(=O)=O)cc2)nc2nc3ccccc3n12` [Compound 5b, 2-(4-(Methylsulfonyl)phenyl)-4-(o-tolyl)benzo[4,5]imidazo[1,2-a]pyrimidine], the inhibition at 10 µM in assay [1] stood at 76.9%. For the same molecule, the IC50 at Human recombinant COX-2 is greater than 100 µM; at Ovine COX-1, 48.3 µM.
On to `Cc1cccc(-c2cc(-c3ccc(S(C)(=O)=O)cc3)nc3nc4ccccc4n23)c1` [Compound 5c, 2-(4-(Methylsulfonyl)phenyl)-4-(m-tolyl)benzo[4,5]imidazo[1,2-a]pyrimidine], for which the inhibition at 10 µM in assay [1] came to 76%. The IC50 at Human recombinant COX-2 is greater than 100 µM; on Ovine COX-1, 24 µM.
On to `Cc1ccc(-c2cc(-c3ccc(S(C)(=O)=O)cc3)nc3nc4ccccc4n23)cc1` [Compound 5d, 2-(4-(Methylsulfonyl)phenyl)-4-(p-tolyl)benzo[4,5]imidazo[1,2-a]pyrimidine], for which the inhibition at 10 µM in assay [1] was 78.2%. The IC50 at Human recombinant COX-2 came out at 0.68 µM; at Ovine COX-1, 40.8 µM. In addition, the “Selectivity Index (SI)” value on Human recombinant COX-2 (COX-1 vs COX-2) came out at 60. The “Response (n) Mean ± SD” value in the assay on male NMRI mice (5 mg/kg i.p.) came to 18.63 ± 5.87; with male NMRI mice (10 mg/kg i.p.), 17.88 ± 4.28; in the assay on male NMRI mice (20 mg/kg i.p.), 14.75 ± 4.47; in the assay on male NMRI mice (40 mg/kg i.p.), 13.25 ± 2.59; in the assay with male NMRI mice (80 mg/kg i.p.), 10.25 ± 2.73. In addition, the ED50 in the assay on male NMRI mice is 5.75 mg/kg.
As for `COc1ccccc1-c1cc(-c2ccc(S(C)(=O)=O)cc2)nc2nc3ccccc3n12` [Compound 5e, 4-(2-Methoxyphenyl)-2-(4-(methylsulfonyl)phenyl)benzo[4,5]imidazo[1,2-a]pyrimidine], the inhibition at 10 µM in assay [1] stood at 74.3%. The values for the half-inhibitory concentration (IC50) on Human recombinant COX-2 and on Ovine COX-1 were 0.06 µM and 6.9 µM, respectively. The “Selectivity Index (SI)” value on Human recombinant COX-2 (COX-1 vs COX-2) is recorded as 115. For the same molecule, the “Response (n) Mean ± SD” value in the assay on male NMRI mice (5 mg/kg i.p.) came to 38.38 ± 1.32; with male NMRI mice (10 mg/kg i.p.), 36.63 ± 1.41; in the assay on male NMRI mice (20 mg/kg i.p.), 28.25 ± 3.99; in the assay with male NMRI mice (40 mg/kg i.p.) it was 19.13 ± 3.76; with male NMRI mice (80 mg/kg i.p.), 15 ± 1.58. In addition, the ED50 in the assay on male NMRI mice was 29 mg/kg.
With `COc1cccc(-c2cc(-c3ccc(S(C)(=O)=O)cc3)nc3nc4ccccc4n23)c1` [Compound 5f, 4-(3-Methoxyphenyl)-2-(4-(methylsulfonyl)phenyl)benzo[4,5]imidazo[1,2-a]pyrimidine], the inhibition at 10 µM in assay [1] came out at 75.4%. Moreover, the IC50 at Human recombinant COX-2 and against Ovine COX-1 was greater than 100 µM throughout.
As to `COc1ccc(-c2cc(-c3ccc(S(C)(=O)=O)cc3)nc3nc4ccccc4n23)cc1` [Compound 5g, 4-(4-Methoxyphenyl)-2-(4-(methylsulfonyl)phenyl)benzo[4,5]imidazo[1,2-a]pyrimidine], the inhibition at 10 µM in assay [1] was 79.6%. The IC50 at Human recombinant COX-2 was 5.4 µM; against Ovine COX-1, greater than 100 µM. At Human recombinant COX-2 (COX-1 vs COX-2), the “Selectivity Index (SI)” value was greater than 18.5. Moreover, the “Response (n) Mean ± SD” value in the assay on male NMRI mice (10 mg/kg i.p.) is listed as 36.63 ± 1.32; with male NMRI mice (20 mg/kg i.p.) it was 29.13 ± 6.27; with male NMRI mice (40 mg/kg i.p.), 21.88 ± 3.37; in the assay on male NMRI mice (80 mg/kg i.p.), 13.63 ± 1.32. The ED50 in the assay with male NMRI mice is 32.1 mg/kg.
Regarding `COc1ccc(-c2cc(-c3ccc(S(C)(=O)=O)cc3)nc3nc4ccccc4n23)cc1OC` [Compound 5h, 4-(3,4-Dimethoxyphenyl)-2-(4-(methylsulfonyl)phenyl)benzo[4,5]imidazo[1,2-a]pyrimidine], the inhibition at 10 µM in assay [1] is 79.3%. Also, the figures for the concentration for half-maximal inhibition (IC50) on Human recombinant COX-2 and at Ovine COX-1 were greater than 100 µM and 13.9 µM, respectively.
As for `COc1cc(-c2cc(-c3ccc(S(C)(=O)=O)cc3)nc3nc4ccccc4n23)cc(OC)c1OC` [Compound 5i, 4-(3,4,5-Trimethoxyphenyl)-2-(4-(methylsulfonyl)phenyl)benzo[4,5]imidazo[1,2-a] pyrimidine], the inhibition at 10 µM in assay [1] amounted to 77.9%. Moreover, the 50% inhibitory concentration (IC50) on Human recombinant COX-2 came to 0.58 µM; against Ovine COX-1, 16.3 µM. The “Selectivity Index (SI)” value on Human recombinant COX-2 (COX-1 vs COX-2) is recorded as 28.1. Besides, the “Response (n) Mean ± SD” value with male NMRI mice (10 mg/kg i.p.) is 39.25 ± 2.38; in the assay on male NMRI mice (20 mg/kg i.p.) it was 30.87 ± 3.82; in the assay with male NMRI mice (40 mg/kg i.p.), 24.62 ± 3.04; in the assay with male NMRI mice (80 mg/kg i.p.), 15.87 ± 3.18. The ED50 with male NMRI mice is 40.1 mg/kg.
With `CS(=O)(=O)c1ccc(-c2cc(-c3ccccc3F)n3c(n2)nc2ccccc23)cc1` [Compound 5j, 4-(2-Flourophenyl)-2-(4-(methylsulfonyl)phenyl)benzo[4,5]imidazo[1,2-a]pyrimidine], the “% Inhibition (10 µM)” value in assay [1] is 76.73%. Further, at Human recombinant COX-2, the “Selectivity Index (SI)” value is listed as 50. The IC50 on Human recombinant COX-2 (setting [2]) is 0.28 µM; at Ovine COX-1 (setting [3]), 14 µM. Also, the “Response (n) Mean ± SD” value in the assay with male NMRI mice (5 mg/kg i.p.) is 33.75 ± 1.39; with male NMRI mice (10 mg/kg i.p.), 25.88 ± 2.98; in the assay with male NMRI mice (20 mg/kg i.p.), 19.88 ± 3.06; with male NMRI mice (40 mg/kg i.p.), 16.75 ± 3.11; with male NMRI mice (80 mg/kg i.p.), 13.38 ± 2.45. The “Estimated ED50 (mg/kg) (95% Confidence Interval)” value with male NMRI mice is on record as 15.34 (13.14–17.89) mg/kg.
With `CS(=O)(=O)c1ccc(-c2cc(-c3cccc(F)c3)n3c(n2)nc2ccccc23)cc1` [Compound 5k, 4-(3-Flourophenyl)-2-(4-(methylsulfonyl)phenyl)benzo[4,5]imidazo[1,2-a]pyrimidine], in assay [1], the “% Inhibition (10 µM)” value is on record as 58.73%. The values for the half-inhibitory concentration (IC50) at Human recombinant COX-2 (setting [2]) and on Ovine COX-1 (setting [3]) were 5.8 µM and greater than 100 µM, respectively. Moreover, the “Response (n) Mean ± SD” value in the assay on male NMRI mice (10 mg/kg i.p.) worked out at 32.38 ± 2.34; with male NMRI mice (20 mg/kg i.p.) it was 25.38 ± 3.43; in the assay on male NMRI mice (40 mg/kg i.p.), 17.63 ± 4.79; in the assay on male NMRI mice (80 mg/kg i.p.) it was 11.88 ± 3.18. Also, in the assay with male NMRI mice, the “Estimated ED50 (mg/kg) (95% Confidence Interval)” value is listed as 22.80 (20.03–25.92) mg/kg.
Take `CS(=O)(=O)c1ccc(-c2cc(-c3ccccc3Cl)n3c(n2)nc2ccccc23)cc1` [Compound 5m, 4-(2-Chlorophenyl)-2-(4-(methylsulfonyl)phenyl)benzo[4,5]imidazo[1,2-a]pyrimidine]: the inhibition at 10 µM in assay [1] worked out at 51.3%. Further, the figures for the 50% inhibitory concentration (IC50) at Human recombinant COX-2 and on Ovine COX-1 were greater than 100 µM and 15.2 µM, respectively.
`CS(=O)(=O)c1ccc(-c2cc(-c3ccc(Cl)cc3)n3c(n2)nc2ccccc23)cc1` [Compound 5o, 4-(4-Chlorophenyl)-2-(4-(methylsulfonyl)phenyl)benzo[4,5]imidazo[1,2-a]pyrimidine]: the inhibition at 10 µM in assay [1] was 72.3%. For the same molecule, the IC50 was greater than 100 µM on Human recombinant COX-2 and 17.8 µM against Ovine COX-1.
